Compound activity as filed in PubChem.
Hits are enriched below; roughly 1.4% of the tested compounds scored in any of these assays.
Calpain2 inh – inhibitors of pig calpain II; inhibition, % at 16 µM; purified calpain II, fluorogenic peptide substrate, 30 min; AID 1236; hit rate 0.37% among 220,000;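 active = inhibition above about 50%, limit read from the data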
Furin inh – blocks human furin protease activity. P09958. purified furin, fluorogenic substrate cleavage. inhibition, % at 20 µM or 30 µM. hit rate 0.061% among 220,000. AID 463115; in the data active = inhibition above about 25%
Target sequence (P09958 108-714 limits assumed): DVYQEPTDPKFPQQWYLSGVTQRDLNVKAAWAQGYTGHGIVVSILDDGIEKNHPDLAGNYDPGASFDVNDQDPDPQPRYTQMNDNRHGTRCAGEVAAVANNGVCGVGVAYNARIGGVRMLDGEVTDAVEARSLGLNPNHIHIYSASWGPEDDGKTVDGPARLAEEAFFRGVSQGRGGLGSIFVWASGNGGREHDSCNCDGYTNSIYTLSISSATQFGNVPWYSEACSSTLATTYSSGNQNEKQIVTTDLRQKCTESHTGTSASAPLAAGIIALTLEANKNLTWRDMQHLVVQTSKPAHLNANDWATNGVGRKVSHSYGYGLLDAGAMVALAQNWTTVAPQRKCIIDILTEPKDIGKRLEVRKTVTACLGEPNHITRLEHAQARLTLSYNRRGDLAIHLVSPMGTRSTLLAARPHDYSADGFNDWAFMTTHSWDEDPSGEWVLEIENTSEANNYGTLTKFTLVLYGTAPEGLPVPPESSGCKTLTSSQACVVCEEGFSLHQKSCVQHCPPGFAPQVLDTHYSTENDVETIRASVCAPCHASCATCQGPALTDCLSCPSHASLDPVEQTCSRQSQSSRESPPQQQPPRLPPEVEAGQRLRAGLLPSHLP
FXIIa inh 1536 – inhibitors of human coagulation factor XIIa. P00748. purified FXIIa, Boc-QGR-AMC fluorogenic substrate, 2 h. inhibition, % at 5 µM. hit rate 0.3% among 220,000. AID 800; in the data active = inhibition above about 40%;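 note: 0% = enzyme with no compound and 100% = blank without enzyme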
hK5 inh – kallikrein 5 (human) inhibition. AID 873. recombinant hK5, fluorogenic AMC substrate cleavage. hit rate 0.59% among 210,000. inhibition, % at 5 µM. Q9Y337;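 active = inhibition of 40% or more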;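 note: 0% = enzyme controls without compound and 100% = no-enzyme blanks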
thrombin 1536 – blocks human thrombin protease activity; P00734; alpha-thrombin, Boc-VPR-AMC fluorogenic substrate cleavage; inhibition, % at 5 µM; hit rate 0.26% among 220,000; AID 1046;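 active = inhibition at or above 40%; inactive = inhibition below 40%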;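 note: 0% = enzyme with no compound and 100% = wells without enzyme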
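System: human alpha-thrombin protein; Compound dosing: one concentration per compound, 5 µM, with 0.2% DMSO; Timing: reaction at room temperature; Technique: AMC fluorescence, 355/460 nm; Controls: enzyme without compound as high, wells lacking enzyme as low.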
FXIa inh – factor XIa (human) inhibition | P03951 | purified FXIa, Boc-Glu-Ala-Arg-AMC fluorogenic substrate | inhibition, % at 5 µM | hit rate 0.14% among 220,000;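 active = inhibition of at least 40%; inactive = inhibition below 40%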;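 note: fluorescence of freed AMC excited at 355 nm; 0% = enzyme without compound and 100% = no enzyme blank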
Active calls of the source: *; i = inactive; nt = not tested or not shown.

SMILES	Calpain2 inh	Furin inh	FXIIa inh 1536	hK5 inh	thrombin 1536	FXIa inh
N#Cc1c(N)nc2c3c(sc(=N)c2c1N)NC(=O)CC3c1c(F)cccc1Cl (centres undefined)	-45	-15	15	68*	23	5
OC(CNc1ccccc1)COc1ccc(OCC(O)CNc2ccccc2)cc1 (centres undefined)	-19	-6	14	58*	0	2
Cc1ccccc1Cn1c(C(C)O)nc2ccccc21 (centres undefined)	9	-24	18	-20	6	8
Cc1ccc(S(=O)(=O)CC(c2ccccc2)N2CCCCC2)cc1 (centres undefined)	-14	-34	nt	3	-1	5
COc1ccc(CNc2nc(-c3cccnc3)nn2C(=O)CC(C)C)cc1	-15	-30	5	-1	95*	-5
CC(C)n1c(=S)[nH]c2scc(-c3cccs3)c2c1=O	59*	-6	11	-8	-1	8
CCN(Cc1ccccc1)C(=O)c1cc2c(=O)oc3ccc(C)cc3c2s1	17	-7	8	-2	-4	-2
CC(C)(C)c1ccc(OCc2nc(-c3ccccn3)no2)c(Br)c1	27	-12	32	44*	19	15
COc1ccc(N(CC(=O)Nc2ccccc2SC)S(C)(=O)=O)cc1OC	24	-22	45*	-15	0	12
CNC(=O)c1ccc(N(Cc2ccccc2)S(C)(=O)=O)cc1	6	-16	58*	72*	12	7
CC1=CC2=C(OC1N(C)C)c1cccc3cccc(c13)C2=O (centres undefined)	-20	-25	24	50*	27	9
CCCC(=O)NNC(=O)c1ccoc1C	20	-8	40*	26	18	9
Cc1nn(CCc2nn[nH]n2)c2nc(-c3ccc(Br)cc3)cc(C(F)(F)F)c12	-102	3	41*	31	9	27
Cc1occc1C(=O)Nc1ccccc1C(=O)O	-1	-20	3	-9	1	-1
Cc1cccc(CCNC(=O)C2CCC(=O)N2Cc2ccc(F)cc2)c1 (centres undefined)	3	-13	11	-3	-2	-1
CC(=O)N1CCCN(Cc2cn(-c3ccc(C)cc3)nc2-c2ccc(F)cc2)CC1	-34	-27	2	-4	-6	-8
Cc1cc(C)nc(NNC2=CC(=[N+]3CCCC3)CCC2)n1	-14	-33	7	1	10	-1
COc1ccc(C2=NN(C(=O)CN3CCCCC3)C(c3ccc(C)cc3)C2)cc1 (centres undefined)	4	-23	-4	-20	0	-5
CCCS(=O)(=O)N1CCN(C(=O)c2ccccc2F)CC1	14	-13	2	-19	4	4
S=c1[nH]nc(COc2ccccc2)n1Cc1ccccc1	16	-14	4	2	-6	-2
COCCCNC(=O)CC1Oc2ccccc2NC1=O (centres undefined)	4	-10	11	56*	16	14
O=C(CCN1C(=O)c2ccccc2C1=O)N(CCO)Cc1ccccc1	-16	27*	9	-5	0	15
O=C(Nc1ccc(SC(F)F)cc1)c1ccccc1F	24	-4	24	43*	35	39
N#Cc1c(NC(=O)c2cccc(S(=O)(=O)Nc3ccc(C(=O)O)cc3)c2)sc2c1CCCC2	52*	-9	10	2	6	5
Cc1ccccc1-n1ncc2c(SCC(=O)N3c4ccccc4CC3C)ncnc21 (centres undefined)	31	-17	26	32	41*	20
SMILES	Calpain2 inh	Furin inh	FXIIa inh 1536	hK5 inh	thrombin 1536	FXIa inh
COc1cccc(Nc2ccc(Nc3cccc(OC)c3)nn2)c1	24	-10	7	53*	15	9
C=C(C)C(=O)Nc1cccc(C2=NOC3(C2)C[C@H](C(N)=O)N(C(=O)CC#N)C3)c1 (some centres undefined)	13	-19	0	-2	-8	-3
CN1CCN(CCc2nc3cc(NC(=O)c4ccco4)ccc3n2C)CC1	54*	-19	5	0	-6	1
COc1ccc(C2N(c3ccc(F)cc3)C(=O)C3CCCN32)cc1 (centres undefined)	3	-24	12	0	-1	1
Fc1ccc(Cn2cccc2C2=NC(c3ccccc3)CO2)cc1 (centres undefined)	43	-16	3	-8	-10	-2
CC(C)C[C@H](NC(=O)c1[nH]cnc1C(=O)N[C@@H](Cc1ccccc1)C(=O)OC(C)(C)C)C(=O)OC(C)(C)C	24	-12	6	-1	-3	0
Cn1cc(C(=O)NCc2cccs2)c(=O)c2cc(S(=O)(=O)N3CCCC3)ccc21	-2	-11	3	-6	74*	-2
COc1ccc(N2C(=O)[C@@H]3[C@H](C2=O)[C@H]2c4ccccc4C=CN2[C@@H]3C(=O)Nc2ccccc2)cc1	-62	-14	45*	1	61*	14
O=C(NCCCN1CCN(CCCNC(=O)c2cc([N+](=O)[O-])ccc2Cl)CC1)c1cc([N+](=O)[O-])ccc1Cl	24	-16	5	43*	19	2
CCCCCSc1nnc(-c2cc(Br)ccc2N)c(=O)[nH]1	19	-17	27	42*	15	16
CC(C)C(=O)n1nc(-c2cccnc2)nc1NCc1ccc(F)cc1	5	-10	1	nt	100*	3
COc1ccc(CCNC(=O)c2ccc(SC)cc2OC)cc1	29	-6	7	nt	-6	8
COc1cc(/C=N/NC(=O)c2cccc([N+](=O)[O-])c2)ccc1OCc1ccccc1	32	-16	15	2	1	5
CC(CCc1ccccc1)NC(=O)CSc1ccccc1 (centres undefined)	24	4	8	-16	-2	-2
COc1ccccc1-c1nnc(SCC(=O)NCc2c(C)c(Cl)cc(C(C)C)c2O)o1	51*	-31	5	-25	-8	0
CS(=O)(=O)Nc1cccc(C(=O)CC2(O)C(=O)Nc3ccccc32)c1 (centres undefined)	-11	-18	14	-16	4	1
Nc1ccccc1C(=O)NCCN1CCNC1=O	-96	-26	6	3	0	4
COc1ccc(-n2c(=O)c(NC(=O)c3ccccc3)c3n(c2=S)CCCCC3)cc1	17	-12	7	2	-12	0
C/C(=N/Oc1nc(C)cc(C)n1)c1ccc(Br)cc1	4	-16	13	41*	11	1
Nc1nnc(CCOc2ccc(Cl)cc2)s1	27	-14	21	44*	24	16
N#Cc1nc(COc2ccccc2)oc1N1CCN(c2cccc(Cl)c2)CC1	56*	-16	-5	2	-8	-6
COc1ccc(C2=CSC3=NCCN23)cc1F	15	-8	101*	36	14	4
Cc1ccc(S(=O)(=O)Nc2ccc3c(c2)CCC3)cc1	21	-21	1	-7	-3	5
COc1ccc(-n2c(=S)[nH]c3cc(C(=O)NC4CCCCC4)ccc3c2=O)c(OC)c1	25	-13	5	nt	-3	-2
